Assay [1] has as its system Rattus norvegicus. Kind of assay: Antisecretory activity in rat assessed as decrease in volume of gastric secretion at 1.5 mg/kg, sc immediately after surgery and again 2 hrs later measured after 4 hrs of pyloric ligation. The assay is classed as functional, Stomach. The arrangement: scale not given: the % may be the effect or the level left. Particulars: route subcutaneous. In a few lines:
(§1)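 Pylorus-ligated rats under ether anesthesia via midline incision; 1.5 mg/kg sc given immediately after surgery and again 2.0 h later (total 3 mg/kg), diluted in phosphate buffer pH 7.4, 1 mL/kg. Six rats per compound plus vehicle control group. Killed 4 h after ligation; gastric volume measured, contents centrifuged 5000 rpm 10 min, supernatant titrated with 0.1 N NaOH to pH 7.0 (mequiv); % change vs control.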

The subject of assay [2] is Rattus norvegicus. Put plainly: Antisecretory activity in rat assessed as decrease in total acid at 1.5 mg/kg, sc immediately after surgery and again 2 hrs later measured after 4 hrs of pyloric ligation. The assay is classed as functional. Also noted: scale not given: the % may be the effect or the level left. Particulars: route subcutaneous. In a few lines:
as §1

The structures appear in SMILES notation.

Regarding `CCCCCC(O)/C=C/CCCC(=O)N(C)CCCCCCC(=O)OC` (stereo not given), the results for the Activity in the assay on Rattus norvegicus [1] and with Rattus norvegicus [2] were 21% and 32%, respectively.

Turning to `CCCCC[C@H](O)/C=C/[C@H]1[C@H](O)CC(=O)[C@@H]1CCCCCCC(=O)O` [ALPROSTADIL], the Activity with Rattus norvegicus [1] was 74%; in the assay on Rattus norvegicus [2], 96%.

For `CCCCC[C@H](O)/C=C/[C@@H]1[C@@H](C/C=C\CCCC(=O)O)[C@@H](O)C[C@H]1O` [DINOPROST], the Activity amounted to 37% with Rattus norvegicus [1] and 42% in the assay on Rattus norvegicus [2].

As for `CCCCCC(O)/C=C/CCOC(=O)CCCCCCCC(=O)OC` (stereo not given), the figures for the Activity with Rattus norvegicus [1] and in the assay with Rattus norvegicus [2] were 25% and 34%, respectively.

Turning to `CCCCCC(O)/C=C/CCCC(=O)N(C)CCCCCCC(=O)O` (stereo not given), the Activity in the assay on Rattus norvegicus [1] and in the assay on Rattus norvegicus [2] was 25% each time.

For the origin of these results see ChEMBL document CHEMBL3244143, “Synthesis and gastric antisecretory properties of an 8-aza-and a 10-oxa-8,12-secoprostaglandin” (1978).
